One data set deals with T1, CCL8 (Homo sapiens, UniProt P80075).
T1 sequence (P80075 24-99): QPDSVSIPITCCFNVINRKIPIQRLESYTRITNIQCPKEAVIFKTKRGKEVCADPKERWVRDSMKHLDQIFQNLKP
As to the kind of experiment: Fluorescence polarization assay, CCL8. Format: binding. The note with it: fluorescent peptide 50 nM, CCL8 1 μM, 30 min, compared with scrambled control. In short, it runs like this:
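Polarization read with FITC filters, gain set to 35 mP on a peptide-only well, and converted to anisotropy A = 2P/(3 − P). Two technical × three biological replicates. Scrambled FITC peptide as negative control; one-way ANOVA with Sidak's correction.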
For orientation: In fluorescence polarisation assays a small probe gives low polarisation when free and higher when bound to something large.

A further data set deals with CCL7. As to the kind of experiment: Fluorescence polarization assay, CCL7. The note with it: BK1.1FITC 50 nM, chemokine 1 μM, compared with negative control CXCL1. In kind it is binding. The gist of the method:
(§1)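 Polarization read with FITC filters, gain set at 35 mP on a peptide-only well, and converted to anisotropy, A = 2P/(3 − P). CXCL1 negative control. Two technical, three biological replicates. One-way ANOVA with Sidak's correction.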

The test system of a further data set is CCL18. The experiment in a line: Fluorescence polarization assay, CCL18. Format: binding. The note with it: BK1.1FITC 50 nM, chemokine 1 μM, compared with negative control CXCL1. The gist of the method:
as §1

In data set [1] the target is EVA1(P672_(22-32)) hybrid protein (not stated | Rhipicephalus pulchellus). The experiment in a line: BLI. In general terms: In BLI a coated tip is dipped into the sample, and binding shifts an interference pattern.
The target of data set [2] is C–C motif chemokine ligand 8 (CCL8) (human) (UniProt P80075).
For the next data set, the target named is human CCL2-647 (human) (UniProt P13500). The experiment in a line: flow cytometry on cells. In general terms: A flow cytometer gives signals particle by particle.
Another data set concerns the target human CCL8-647 (human) (UniProt P80075). As to the kind of experiment: flow cytometry on cells.
The next data set concerns P672–CCL8 complex. As to the kind of experiment: Hydrogen–deuterium exchange MS of the P672–CCL8 complex. The conditions noted are these: complex versus free CCL8; 5 s, 30 s, 5 min, 60 min; triplicate.
Data set [3] addresses T2, C–C motif chemokine ligand 8 (CCL8) (human), P80075.
T2 chain: T1 sequence (P80075 24-99)
The experiment in a line: native MS. The note with it: remark: other sources report otherwise.

Where a SMILES comes first, the peptide text is derived from it. The star is where a group is joined. FITC = O=C1OC2(c3ccc(O)cc3Oc3cc(O)ccc32)c2ccc(NC(=S)*)cc21

Sequence of human CCL2-647 (human) (P13500 24-99): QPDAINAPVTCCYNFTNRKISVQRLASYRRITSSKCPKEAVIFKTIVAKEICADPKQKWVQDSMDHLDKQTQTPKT

In the case of `CC(C)[C@H](NC(=O)[C@@H]1CCCN1C(=O)[C@H](CCCCN)NC(=O)[C@H](Cc1ccccc1)NC(=O)[C@H](Cc1ccccc1)NC(=O)[C@H](CC(=O)O)NC(=O)[C@H](CCC(=O)O)NC(=O)[C@H](Cc1ccc(O)cc1)NC(=O)[C@H](CC(=O)O)NC(=O)[C@H](CCC(=O)O)NC(=O)[C@H](CC(=O)O)NC(=O)[C@H](CCC(=O)O)NC(=S)Nc1ccc2c(c1)C(=O)OC21c2ccc(O)cc2Oc2cc(O)ccc21)C(=O)N[C@H](C(=O)N[C@@H](C)C(=O)N[C@@H](Cc1ccc(O)cc1)C(=O)N[C@@H](Cc1ccccc1)C(N)=O)[C@@H](C)O` [BK1.1FITC] ({FITC}-EDEDYEDFFKPVTAYF-NH2), the “change in anisotropy upon incubation with CCL8” value on CCL8 is recorded as “displayed an increase in anisotropy”. In addition, in the data set on CCL7, the “change in anisotropy with CCL7” value is on record as “significant increases in anisotropy”. For the same molecule, the “change in anisotropy with CCL18” value in the data set on CCL18 is recorded as “significant increases in anisotropy”.
What is called Kd is the equilibrium constant for the complex coming apart. The molecule “C–C motif chemokine ligand 8 (CCL8) (from UniProt P80075 24-99)” showed a Kd in data set [1] of 490 nM.
What is called IC50 is the concentration that gives 50% inhibition. A low value points to greater potency in that assay. Take evasin EVA-P672 (natural protein): in data set [2], the IC50 of inhibition of CCL8-induced THP-1 cell migration was determined as 2.6 nM. In addition, the IC50 with human CCL2-647 (human) and with human CCL8-647 (human) was 21 nM throughout.

B1: C–C motif chemokine ligand 8 (CCL8), P80075 24-99 (ligand)
chain: T1 sequence (P80075 24-99)
The term stoichiometry N denotes the number of molecules, sites or subunits per partner or assembly. B1: the “% relative deuterium uptake (%D), CCL8 Arg18–Ser27” value with P672–CCL8 complex is recorded as −6 to −18%. Further, the stoichiometry N in data set [3] was 2.
